Results as given in ChEMBL document CHEMBL5032502, “Syntheses, Biological Evaluations, and Mechanistic Studies of Benzo[c][1,2,5]oxadiazole Derivatives as Potent PD-L1 Inhibitors with In Vivo Antitumor Activity” (J Med Chem, 2021).
The source made the active and inactive calls. No cut-off for these calls is given here.

Tests used:
B16-F10 [1] = experiment: Antitumor activity against mouse B16-F10 cells implanted in C57BL/6 mouse assessed as tumor weight at 45 mg/kg, po measured after 18 days (reference value: 1.76 gm); format: functional; details: time 18 day
How it was run: (§1)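 Female C57BL/6J mice, 8 weeks old, injected dorsally with 1 × 10⁶ B16-F10 cells in PBS. Daily oral gavage started the same day (day 1), in 0.5% CMC-Na vehicle. Tumour size and body weight recorded daily, volume = 0.5 × L × W². Sacrifice on day 18, tumours excised and weighed. TGI = (1 − Vt/Vv) × 100.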

[2] = AUC (0 to t) in C57BL/6 mouse at 10 mg/kg, po measured upto 24 hrs by LC-MS analysis; format: ADME, organism-based; set-up: route oral, dose 10 mg/kg, time <=24; details: in vivo
How it was run: (§2)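 Male animals fasted 12 h before dosing. Plasma levels measured by LC-MS, with the prodrug quantified as the parent acid. Mean ± SEM, n = 3.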

[3] = Tmax in C57BL/6 mouse at 10 mg/kg, po measured upto 24 hrs by LC-MS analysis; format: ADME, organism-based; details: in vivo
How it was run: (§3)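 Male Sprague-Dawley rats or C57BL/6 mice fasted 12 h before dosing, given oral (po) or intravenous (iv) doses. Plasma levels measured by LC-MS. Parameters reported as mean ± SEM, n = 3.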

[4] = Oral bioavailability in Sprague-Dawley rat at 45 mg/kg measured upto 24 hrs by LC-MS analysis; format: ADME, organism-based; details: in vivo; how it was run: as §3
B16-F10 [5] = experiment: Antitumor activity against mouse B16-F10 cells implanted in C57BL/6 mouse assessed as tumor growth inhibition at 15 mg/kg, po measured after 18 days; format: functional; details: 432 h, time 18 day, read-out: TGI; how it was run: as §1
[6] = Tmax in Sprague-Dawley rat at 9 mg/kg, iv measured upto 24 hrs by LC-MS analysis; format: ADME, organism-based; details: in vivo; how it was run: as §3
MC-38 [7] = experiment: Antitumor activity against mouse MC38 cells xenografted in C57BL/6 mouse assessed as increase in ratio of CD8 positive T cells to CD4 positive T cells at 25 mg/kg, po by flow cytometry analysis; format: functional, organism-based
How it was run: (§4)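 Tumours taken from PD-L1-humanized mice carrying MC38-hPD-L1 tumours and dosed orally at 5 or 25 mg/kg daily. Tissue digested to single cells, red cells lysed with ACK buffer, Fc blocked. Surface stain 60 min for CD45, CD3, CD4, CD8, CD335, CD11b, Ly6G, Ly6C and F4/80, with a viability dye. Intracellular FOXP3 stain after permeabilization. Mean ± SEM, n = 7−8, one-way ANOVA.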

[8] = Half life in C57BL/6 mouse at 10 mg/kg, po measured upto 24 hrs by LC-MS analysis; format: ADME, organism-based; details: in vivo; how it was run: as §2
[9] = Half life in Sprague-Dawley rat at 9 mg/kg, iv measured upto 24 hrs by LC-MS analysis; format: ADME, organism-based; details: in vivo; how it was run: as §2
MC-38 [10] = experiment: Antitumor activity against mouse MC38 cells implanted in C57BL/6 mouse assessed as tumor growth inhibition at 50 mg/kg, po measured after 14 days; format: functional; details: MC-38, po, 336 h, time 14 day, read-out: TGI
[11] = Toxicity in C57BL/6 mouse assessed as effect on AST level at 2000 mg/kg, po observed for 30 days; format: organism-based; details: in vivo, 720 h, time 30 day
[12] = Cmax in Sprague-Dawley rat at 45 mg/kg, po measured upto 24 hrs by LC-MS analysis; format: ADME, organism-based; set-up: route oral, dose 45 mg/kg, time <=24; details: in vivo; how it was run: as §2
[13] = Cmax in Sprague-Dawley rat at 9 mg/kg, iv measured upto 24 hrs by LC-MS analysis; format: ADME, organism-based; set-up: route intravenous, dose 9 mg/kg, time <=24; details: in vivo; how it was run: as §2
MC-38 [14] = experiment: Antitumor activity against mouse MC38 cells implanted in C57BL/6 mouse assessed as tumor growth inhibition at 300 mg/kg, po measured after 14 days; format: functional; details: MC-38, po, 336 h, time 14 day, read-out: TGI
[15] = Acute toxicity in C57BL/6 mouse assessed as mortality at 2000 mg/kg, po observed for 30 days; format: organism-based; details: in vivo, 720 h, time 30 day
How it was run: (§5)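 Healthy C57BL/6 mice got a single oral 2000 mg/kg dose. Mortality and body weight were then recorded over a 30-day observation period.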

[16] = Subacute toxicity in C57BL/6 mouse assessed as mortality at 2000 mg/kg, po observed for 30 days; format: organism-based; details: in vivo, 720 h, time 30 day
[17] = Tmax in Sprague-Dawley rat at 45 mg/kg, po measured upto 24 hrs by LC-MS analysis; format: ADME, organism-based; details: in vivo; how it was run: as §3
[18] = Toxicity in C57BL/6 mouse assessed as effect on creatinine kinase level at 2000 mg/kg, po observed for 30 days; format: organism-based; details: in vivo, 720 h, time 30 day
[19] = Toxicity in C57BL/6 mouse assessed as effect on BUN level at 2000 mg/kg, po observed for 30 days; format: organism-based; details: in vivo, 720 h, time 30 day
MC-38 [20] = experiment: Antitumor activity against PD-L1 humanized mouse MC38 cells implanted in PD-L1 humanized C57BL/6 mouse assessed as tumor growth inhibition at 50 mg/kg, po measured after 30 days; format: functional; details: MC-38, po, 720 h, time 30 day, read-out: TGI
How it was run: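 PD-L1-humanized C57BL/6 mice given 1 × 10⁶ MC38-hPD-L1(Tg)-mPDL1(KO) cells in the right flank. Once tumours reached 50 mm³, randomized into three groups: CMC-Na vehicle, 25 or 50 mg/kg by daily oral gavage for 30 days. TGI from mean tumour volume of treated versus vehicle groups. n = 6.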

MC-38 [21] = experiment: Antitumor activity against mouse MC38 cells xenografted in C57BL/6 mouse assessed as reduction in mMDSC cells at 25 mg/kg, po by flow cytometry analysis; format: functional, organism-based; how it was run: as §4
MC-38 [22] = experiment: Antitumor activity against mouse MC38 cells xenografted in C57BL/6 mouse assessed as change in regulatory T cells at 25 mg/kg, po by flow cytometry analysis; format: functional, organism-based; how it was run: as §4
[23] = Tmax in C57BL/6 mouse at 2 mg/kg, iv measured upto 24 hrs by LC-MS analysis; format: ADME, organism-based; details: in vivo; how it was run: as §3
MC-38 [24] = experiment: Antitumor activity against mouse MC38 cells xenografted in C57BL/6 mouse assessed as reduction in gMDSC cells at 25 mg/kg, po by flow cytometry analysis; format: functional, organism-based; how it was run: as §4
MC-38 [25] = experiment: Antitumor activity against mouse MC38 cells xenografted in C57BL/6 mouse assessed as increase in NK cells at 25 mg/kg, po by flow cytometry analysis; format: functional, organism-based; how it was run: as §4
B16-F10 [26] = experiment: Antitumor activity against mouse B16-F10 cells implanted in C57BL/6 mouse assessed as tumor growth inhibition at 45 mg/kg, po measured after 18 days; format: functional; details: 432 h, time 18 day, read-out: TGI; how it was run: as §1
MC-38 [27] = experiment: Antitumor activity against mouse MC38 cells xenografted in C57BL/6 mouse assessed as increase in CD3 positive T cells at 25 mg/kg, po by flow cytometry analysis; format: functional, organism-based; how it was run: as §4
[28] = AUC (0 to t) in C57BL/6 mouse at 2 mg/kg, iv measured upto 24 hrs by LC-MS analysis; format: ADME, organism-based; set-up: route intravenous, dose 2 mg/kg, time <=24; details: in vivo; how it was run: as §2
[29] = Clearance in Sprague-Dawley rat at 9 mg/kg, iv measured upto 24 hrs by LC-MS analysis; format: ADME, organism-based; details: in vivo; how it was run: as §2
[30] = Half life in Sprague-Dawley rat at 45 mg/kg, po measured upto 24 hrs by LC-MS analysis; format: ADME, organism-based; details: in vivo; how it was run: as §2
[31] = Acute toxicity in C57BL/6 mouse assessed as body weight loss at 2000 mg/kg, po observed for 30 days; format: organism-based; details: in vivo, 720 h, time 30 day; how it was run: as §5
[32] = Cmax in C57BL/6 mouse at 2 mg/kg, iv measured upto 24 hrs by LC-MS analysis; format: ADME, organism-based; set-up: route intravenous, dose 2 mg/kg, time <=24; details: in vivo; how it was run: as §2
[33] = Oral bioavailability in C57BL/6 mouse at 10 mg/kg measured upto 24 hrs by LC-MS analysis; format: ADME, organism-based; details: in vivo; how it was run: as §3

Question: With CCOC(=O)[C@@H](CO)NCc1cc(Cl)c(OCc2cccc(-c3ccccc3)c2Br)cc1OCc1ccc2nonc2c1.Cl as the compound, how does the Activity (B16-F10 [1]) read?
Answer: 0.79 g

Question: And the AUC(0-t) at 24 h [2]?
Answer: 444 ng·h/mL

Question: What about the Tmax [3] of the same compound?
Answer: 1 h

Question: What about the bioavailability [4] of the same compound?
Answer: 9.12%

Question: What about the inhibition in vivo at 15 mg/kg (B16-F10 [5]) of the same compound?
Answer: 45.8%

Question: And the Tmax [6]?
Answer: 4.8 min

Question: What about the Activity (MC-38 [7]) of the same compound?
Answer: Active

Question: What about the half-life [8] of the same compound?
Answer: 1.55 h

Question: And the half-life [9]?
Answer: 5.02 h

Question: And the inhibition in vivo at 50 mg/kg (MC-38 [10])?
Answer: 50.9%

Question: What about the Activity [11] of the same compound?
Answer: Non-Toxic

Question: What about the Cmax [12] of the same compound?
Answer: 488 ng/mL

Question: What about the Cmax [13] of the same compound?
Answer: 13000 ng/mL

Question: What about the inhibition in vivo at 300 mg/kg (MC-38 [14]) of the same compound?
Answer: 36.5%

Question: What about the Activity [15] of the same compound?
Answer: Non-Toxic

Question: What about the Activity [16] of the same compound?
Answer: Non-Toxic

Question: And the Tmax [17]?
Answer: 4 h

Question: And the Activity [18]?
Answer: Non-Toxic

Question: And the Activity [19]?
Answer: Non-Toxic

Question: What about the inhibition in vivo at 50 mg/kg (MC-38 [20]) of the same compound?
Answer: 30.8%

Question: What about the Activity (MC-38 [21]) of the same compound?
Answer: Active

Question: And the Activity (MC-38 [22])?
Answer: inactive

Question: What about the Tmax [23] of the same compound?
Answer: 4.8 min

Question: What about the Activity (MC-38 [24]) of the same compound?
Answer: Active

Question: What about the Activity (MC-38 [25]) of the same compound?
Answer: Active

Question: And the inhibition in vivo at 45 mg/kg (B16-F10 [26])?
Answer: 70.7%

Question: And the Activity (MC-38 [27])?
Answer: Active

Question: And the AUC(0-t) at 24 h [28]?
Answer: 1150 ng·h/mL

Question: And the clearance [29]?
Answer: 23.8 mL/min/kg

Question: And the half-life [30]?
Answer: 3.43 h

Question: And the Activity [31]?
Answer: Non-Toxic

Question: What about the Cmax [32] of the same compound?
Answer: 2820 ng/mL

Question: What about the bioavailability [33] of the same compound?
Answer: 7.7%
